Laboratory results reported in ChEMBL document CHEMBL4190344, “Synthesis of substituted phenanthrene-9-benzimidazole conjugates: Cytotoxicity evaluation and apoptosis inducing studies” (Eur J Med Chem, 2017).
Active and inactive are the calls of the source. The calls are words filed in the database; no cut-off is given here.

How the values were obtained:
PC-3 [1] = experiment: Induction of cell death in human PC3 cells assessed as induction of membrane blebbing at 10 uM incubated for 48 hrs by acridine orange and ethidium bromide staining based fluorescence microscopy; assay type: functional
Procedure, shortened: (§1)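 PC-3 cells (1 × 10^6 cells/mL) were treated with compound and kept 48 h at 37 °C, 5% CO2. Acridine orange and ethidium bromide (10 µg/mL) were added in equal volumes. After 10 min, cells were imaged by fluorescence microscopy (ex 488/em 550 nm, 200×).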

PC-3 [2] = experiment: Induction of apoptosis in human PC3 cells assessed as early apoptotic cells level at 5 uM incubated for 24 hrs by annexin V-FITC/propidium iodide dual staining based flow cytometry (reference value: 11.76%); assay type: functional
Procedure, shortened: (§2)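 PC-3 cells were grown 24 h, then treated 24 h at 2.5, 5.0 or 10 µM. Cells were trypsinised, washed twice in ice-cold PBS and stained in binding buffer with Annexin V-FITC followed by propidium iodide at room temperature in the dark. 10,000 cells per sample were run on a flow cytometer, with quadrants scored as live, early apoptotic, late apoptotic or necrotic.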

PC-3 [3] = experiment: Induction of reactive oxygen species in human PC3 cells at 2.5 to 10 uM incubated for 6 hrs by DCFDA dye based spectrofluorometry; assay type: functional, cell-based
Procedure, shortened: (§3)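 PC-3 cells (1 × 10^6 cells/mL) adhered overnight, then were treated at 2.5, 5.0 or 10.0 µM. Medium was replaced with DCFDA 10 µM for 30 min in the dark, and fluorescence read by spectrofluorometer at ex 488/em 525 nm. N-acetyl cysteine pretreatment before compound and H2O2 were used as comparisons.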

PC-3 [4] = experiment: Cell cycle arrest in human PC3 cells assessed as accumulation at subG1 phase at 2.10 uM incubated for 24 hrs by propidium iodide staining based flow cytometry (reference value: 1.71%); assay type: functional
HCT-116 = experiment: Cytotoxicity in human HCT116 cells incubated for 48 hrs by MTT assay; assay type: functional, cell-based; details: HCT-116, 48 h
Procedure, shortened: (§4)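 Cells (1 × 10^4/well) were seeded in medium with 10% FBS and left 24 h at 37 °C. Compound diluted in medium was then added, alongside a vehicle control, for 48 h. MTT (5 mg/mL stock) was added for 4 h, formazan dissolved in DMSO and absorbance read at 570 nm.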

DU-145 = experiment: Cytotoxicity in human DU145 cells incubated for 48 hrs by MTT assay; assay type: functional, cell-based; details: DU-145, 48 h
Procedure, shortened: as §4, with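 “nm. IC50 taken as the concentration giving 50% inhibition.” for “nm.”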

PC-3 [5] = experiment: Induction of apoptosis in human PC3 cells assessed as late apoptotic cells level at 2.5 uM incubated for 24 hrs by annexin V-FITC/propidium iodide dual staining based flow cytometry (reference value: 10.92%); assay type: functional; procedure, shortened: as §2
PC-3 [6] = experiment: Cell cycle arrest in human PC3 cells assessed as accumulation at G2/M phase at 10 uM incubated for 24 hrs by propidium iodide staining based flow cytometry (reference value: […])
PC-3 [7] = experiment: Induction of apoptosis in human PC3 cells assessed as induction of condensed nuclei formation at 2.5 to 10 uM incubated for 48 hrs by DAPI staining based fluorescence microscopy; assay type: functional, cell-based
Procedure, shortened: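 Compound-treated PC-3 cells were PBS-washed, permeabilised with 0.1% Tween 20 for 10 min and stained with 1 µM DAPI. Nuclear morphology was viewed by fluorescence microscopy at ex 359/em 461 nm, 200×.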

PC-3 [8] = experiment: Induction of reactive oxygen species in human PC3 cells at 2.5 to 10 uM pre-incubated with NAC before compound addition for 6 hrs by DCFDA dye based spectrofluorometry; assay type: functional, cell-based; procedure, shortened: as §3
PC-3 [9] = experiment: Induction of apoptosis in human PC3 cells assessed as late apoptotic cells level at 10 uM incubated for 24 hrs by annexin V-FITC/propidium iodide dual staining based flow cytometry (reference value: 10.92%); assay type: functional; procedure, shortened: as §2
HCT-15 = experiment: Cytotoxicity in human HCT15 cells incubated for 48 hrs by MTT assay; assay type: functional, cell-based; details: HCT-15, 48 h
Procedure, shortened: as §4, with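 “nm. IC50 taken as the concentration giving 50% inhibition.” for “nm.”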

PC-3 [10] = experiment: Induction of mitochondrial membrane potential loss in human PC3 cells assessed as JC1 monomer level at 10 uM incubated for 24 hrs by JC1 staining based flow cytometry (reference value: 22.8%); assay type: functional
PC-3 [11] = experiment: Induction of apoptosis in human PC3 cells assessed as viable cells level at 5 uM incubated for 24 hrs by annexin V-FITC/propidium iodide dual staining based flow cytometry (reference value: 76.73%); assay type: functional; procedure, shortened: as §2
PC-3 [12] = experiment: Induction of apoptosis in human PC3 cells assessed as necrotic cells level at 5 uM incubated for 24 hrs by annexin V-FITC/propidium iodide dual staining based flow cytometry (reference value: 0.59%); assay type: functional; procedure, shortened: as §2
PC-3 [13] = experiment: Cell cycle arrest in human PC3 cells assessed as accumulation at G0/G1 phase at 5 uM incubated for 24 hrs by propidium iodide staining based flow cytometry (reference value: 56.67%); assay type: functional
PC-3 [14] = experiment: Induction of apoptosis in human PC3 cells assessed as viable cells level at 2.5 uM incubated for 24 hrs by annexin V-FITC/propidium iodide dual staining based flow cytometry (reference value: 76.73%); assay type: functional; procedure, shortened: as §2
PC-3 [15] = experiment: Induction of mitochondrial membrane potential loss in human PC3 cells assessed as JC1 aggregate level at 10 uM incubated for 24 hrs by JC1 staining based flow cytometry (reference value: 76.94%); assay type: functional
PC-3 [16] = experiment: Cell cycle arrest in human PC3 cells assessed as accumulation at S phase at 2.5 uM incubated for 24 hrs by propidium iodide staining based flow cytometry (reference value: 13.92%); assay type: functional
PC-3 [17] = experiment: Induction of cell death in human PC3 cells assessed as induction of apoptotic body formation at 10 uM incubated for 48 hrs by acridine orange and ethidium bromide staining based fluorescence microscopy; assay type: functional; procedure, shortened: as §1
PC-3 [18] = experiment: Cell cycle arrest in human PC3 cells assessed as accumulation at subG1 phase at 5 uM incubated for 24 hrs by propidium iodide staining based flow cytometry (reference value: 1.71%); assay type: functional
PC-3 [19] = experiment: Cell cycle arrest in human PC3 cells assessed as accumulation at S phase at 2.10 uM incubated for 24 hrs by propidium iodide staining based flow cytometry (reference value: 13.92%); assay type: functional

COc1ccc2cc(-c3nc4ccc(F)cc4[nH]3)c3cc(OC)c(OC)cc3c2c1
Activity (PC-3 [1]): Active | Activity (PC-3 [2]): 33.41% | Activity (PC-3 [3]): Dose-dependent effect | Activity (PC-3 [4]): 5.01% | IC50 (HCT-116): > 20 µM | IC50 (DU-145): > 20 µM | Activity (PC-3 [5]): 24.89% | Activity (PC-3 [6]): 44.16% | Activity (PC-3 [7]): Active | Activity (PC-3 [8]): inactive | Activity (PC-3 [9]): 49.02% | IC50 (HCT-15): > 20 µM | Activity (PC-3 [10]): 95.64% | Activity (PC-3 [11]): 32.12% | Activity (PC-3 [12]): 0.44% | Activity (PC-3 [13]): 49.29% | Activity (PC-3 [14]): 38.69% | Activity (PC-3 [15]): 4.29% | Activity (PC-3 [16]): 11.3% | Activity (PC-3 [17]): Active | Activity (PC-3 [18]): 5.01% | Activity (PC-3 [19]): 11.76%
